Laboratory results taken from ChEMBL document CHEMBL4480412, “Deleting a Chromatin Remodeling Gene Increases the Diversity of Secondary Metabolites Produced by Colletotrichum higginsianum” (2019).
≈ marks a conversion by molar mass, not a printed value.

Tests used:
Escherichia coli = experiment: Antibacterial activity against Escherichia coli ATCC 25922 by broth microdilution method; format: functional
How it was run: (§1)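 Broth microdilution run to CLSI guidelines; read-out is minimal inhibitory concentration (MIC). Chloramphenicol used as reference antibacterial.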

Bacillus spizizenii = experiment: Antibacterial activity against Bacillus subtilis ATCC 6633 by broth microdilution method; format: functional; how it was run: as §1
Micrococcus luteus = experiment: Antibacterial activity against Micrococcus luteus ATCC 10240 by broth microdilution method; format: functional; how it was run: as §1
Rhizopus arrhizus = experiment: Antifungal activity against Rhizopus oryzae ATCC 11145 by EUCAST method; format: functional
How it was run: (§2)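 Susceptibility testing by the EUCAST method; read-out is minimal inhibitory concentration (MIC). Amphotericin B used as reference antifungal.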

Aspergillus ochraceus = experiment: Antifungal activity against Aspergillus ochraceus ATCC 1009 by EUCAST method; format: functional; how it was run: as §2
Botrytis cinerea = experiment: Antifungal activity against Botrytis cinerea B05.10 by EUCAST method; format: functional; how it was run: as §2
[1] = molecular target: T1, Tyrosinase (Homo sapiens) (UniProt P14679); experiment: Inhibition of tyrosinase (unknown origin) at 200 uM relative to control
T1 sequence (whole entry): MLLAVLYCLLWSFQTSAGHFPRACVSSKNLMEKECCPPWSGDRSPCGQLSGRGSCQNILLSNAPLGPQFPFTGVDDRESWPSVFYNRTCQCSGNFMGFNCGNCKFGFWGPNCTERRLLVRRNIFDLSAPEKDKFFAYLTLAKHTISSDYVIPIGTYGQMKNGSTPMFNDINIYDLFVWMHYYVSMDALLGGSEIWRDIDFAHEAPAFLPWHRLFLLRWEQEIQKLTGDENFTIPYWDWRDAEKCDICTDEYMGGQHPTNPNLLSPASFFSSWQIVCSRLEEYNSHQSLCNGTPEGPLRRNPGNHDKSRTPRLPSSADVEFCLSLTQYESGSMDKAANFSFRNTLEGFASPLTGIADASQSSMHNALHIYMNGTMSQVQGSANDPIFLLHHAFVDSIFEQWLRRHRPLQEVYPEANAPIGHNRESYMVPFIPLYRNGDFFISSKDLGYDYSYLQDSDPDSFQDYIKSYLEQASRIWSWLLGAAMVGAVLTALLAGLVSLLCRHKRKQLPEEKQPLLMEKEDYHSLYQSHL

[2] = molecular target: Collagenase (Homo sapiens) (UniProt P08253+P14780+P22894+P45452+P03956); experiment: Inhibition of collagenase (unknown origin) at 200 uM relative to control; format: protein assay
Homo sapiens [3] = species: Homo sapiens; experiment: Inhibition of hyaluronidase (unknown origin) at 200 uM relative to control
Homo sapiens [4] = species: Homo sapiens; experiment: Inhibition of elastase (unknown origin) at 200 uM relative to control
[5] = Antioxidant activity assessed as DPPH radical scavenging activity at 200 uM; format: functional

| Compound | MIC (Escherichia coli) [µM] | MIC (Bacillus spizizenii) [µM] | MIC (Micrococcus luteus) [µM] | MIC (Rhizopus arrhizus) [µM] | MIC (Aspergillus ochraceus) [µM] | MIC (Botrytis cinerea) [µM] | inhibition [1] [%] | inhibition [2] [%] | inhibition (Homo sapiens [3]) [%] | inhibition (Homo sapiens [4]) [%] | inhibition [5] [%] |
| --- | --- | --- | --- | --- | --- | --- | --- | --- | --- | --- | --- |
| O=C(N[C@H](CO)[C@H](O)c1ccc([N+](=O)[O-])cc1)C(Cl)Cl [CHLORAMPHENICOL] | 10 (≈ 3.23 µg/mL) | 10 (≈ 3.23 µg/mL) | 10 (≈ 3.23 µg/mL) | – | – | – | – | – | – | – | – |
| CO[C@@H]1[C@@H](O)[C@H](O)[C@H](OC(=O)C2=CC[C@H](C(C)C)[C@H]3C=C(C)CC[C@@H]23)[C@H](OC)[C@H]1O | > 225 | > 225 | > 225 | > 225 | > 225 | > 225 | < 20 | < 20 | < 20 | < 20 | < 20 |
| C[C@@H]1[C@H](O)[C@@H](C)/C=C/C=C/C=C/C=C/C=C/C=C/C=C/[C@H](O[C@@H]2O[C@H](C)[C@@H](O)[C@H](N)[C@@H]2O)C[C@@H]2O[C@](O)(C[C@@H](O)C[C@@H](O)[C@H](O)CC[C@@H](O)C[C@@H](O)CC(=O)O[C@H]1C)C[C@H](O)[C@H]2C(=O)O [AMPHOTERICIN B] | – | – | – | 2 (≈ 1.85 µg/mL) | 2 (≈ 1.85 µg/mL) | 2 (≈ 1.85 µg/mL) | – | – | – | – | – |

The next lines start with results.

| MIC (Escherichia coli) [µM] | MIC (Bacillus spizizenii) [µM] | MIC (Micrococcus luteus) [µM] | MIC (Rhizopus arrhizus) [µM] | MIC (Aspergillus ochraceus) [µM] | MIC (Botrytis cinerea) [µM] | inhibition [1] [%] | inhibition [2] [%] | inhibition (Homo sapiens [3]) [%] | inhibition (Homo sapiens [4]) [%] | Compound | inhibition [5] [%] |
| --- | --- | --- | --- | --- | --- | --- | --- | --- | --- | --- | --- |
| > 225 | > 225 | > 225 | > 225 | > 225 | > 225 | < 20 | < 20 | < 20 | < 20 | CC(C)=CCc1c(O)cc(C)c(C=O)c1O | < 20 |
| > 225 | > 225 | > 225 | > 225 | > 225 | > 225 | < 20 | < 20 | < 20 | < 20 | C=C1CC[C@@H]2[C@](C)(CC[C@H]3O[C@H](C(C)(C)O)CC[C@@]23C)[C@@H]1Cc1c(O)c(C)c(C)oc1=O | < 20 |
| > 225 | > 225 | > 225 | > 225 | > 225 | > 225 | < 20 | < 20 | < 20 | < 20 | C=C1CC[C@@H]2[C@](C)(CC[C@H]3O[C@@H](C(C)(C)O)CC[C@@]23C)[C@@H]1Cc1c(O)c(C)c(C)oc1=O | < 20 |
| > 225 | > 225 | > 225 | > 225 | > 225 | > 225 | < 20 | < 20 | < 20 | < 20 | CC(C)=CCc1c(O)cc(C)c(C(=O)O)c1O | < 20 |
